Reference: article PMC6400527 (The Journal of General Physiology, 2019)
Read-outs that look alike come from different tables or passages of the source.

What was measured:
[1] = test system: AgA(15) channels in DC18:1PC/n-decane bilayer; assay: gA single-channel electrophysiology, AgA; format: biochemical; settings: mean ± SE, n = 3–4
Outline: (§1)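 Bilayer of DC18:1PC in n-decane formed across a 1–1.5 mm Teflon hole. It was co-doped with AgA(15) (total a few pM) and gA−(13) (~10-fold higher). Test compound from DMSO stock was added to both sides at increasing concentrations. Patches were isolated with 20–40 µm punch electrodes in 1 M NaCl, 10 mM HEPES pH 7, 25 ± 1°C, ±200 mV. Signals were filtered at 5 kHz, sampled at 20 kHz, then filtered at 200–500 Hz. Events were detected by a transition-based algorithm. Lifetimes came from single-exponential fits of survivor histograms, normalized to no-drug lifetimes in the same experiment. n = 3–4.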

[2] = Bilayer elastic coefficient HB / property altered, from lifetimes of gA−; settings: for bilayer property primarily altered: single-channel electrophysiology; for decrease of HB (bilayer elastic coefficient): 100 µM, HB of unmodified bilayer ∼22 kBT/nm^2
[3] = test system: gA^−(13) channels in DC18:1PC/n-decane bilayer; assay: gA single-channel electrophysiology, gA−; format: biochemical; settings: mean ± SE, n = 3–4
Outline: as §1

[4] = ref Karson et al., 1993; Bolo et al., 2000; cited from earlier work
[5] = biological target: [Ala^1]gA, 15-amino-acid analogue of gramicidin A; assay: single-channel electrophysiology
[6] = biological target: [Ala^1]gA, 15-amino-acid analogue of gramicidin A; assay: single-channel electrophysiology; remark: listed apart in the source
[7] = biological target: [Ala^1]gA, 15-amino-acid analogue of gramicidin A; assay: single-channel electrophysiology; remark: listed apart in the source
[8] = biological target: [Ala^1]gA, 15-amino-acid analogue of gramicidin A; assay: single-channel electrophysiology; remark: listed apart in the source
[9] = biological target: [Ala^1]gA, 15-amino-acid analogue of gramicidin A; assay: single-channel electrophysiology; remark: listed apart in the source
[10] = biological target: [Ala^1]gA, 15-amino-acid analogue of gramicidin A; assay: single-channel electrophysiology; remark: listed apart in the source
[11] = biological target: des-(D-Val-Gly)gA^−, chain-shortened enantiomer of gramicidin A; assay: single-channel electrophysiology
[12] = biological target: des-(D-Val-Gly)gA^−, chain-shortened enantiomer of gramicidin A; assay: single-channel electrophysiology; remark: listed apart in the source
[13] = biological target: des-(D-Val-Gly)gA^−, chain-shortened enantiomer of gramicidin A; assay: single-channel electrophysiology; remark: listed apart in the source
[14] = biological target: des-(D-Val-Gly)gA^−, chain-shortened enantiomer of gramicidin A; assay: single-channel electrophysiology; remark: listed apart in the source
[15] = biological target: des-(D-Val-Gly)gA^−, chain-shortened enantiomer of gramicidin A; assay: single-channel electrophysiology; remark: listed apart in the source
[16] = biological target: des-(D-Val-Gly)gA^−, chain-shortened enantiomer of gramicidin A; assay: single-channel electrophysiology; remark: listed apart in the source

## CN(C)CCC=C1c2ccccc2CCc2ccccc21 [Amitriptyline]
[1]; 100 µM
  τAD,15/τcntrl,15 (normalized AgA(15) lifetime): 1.5 ± 0.1
[2]
  bilayer property primarily altered: intrinsic curvature
[3]; 100 µM
  τAD,13/τcntrl,13 (normalized gA−(13) lifetime): 1.6 ± 0.1

## CN(C)CCCC1(c2ccc(F)cc2)OCc2cc(C#N)ccc21 (centres unmarked) [Citalopram (R−), Citalopram]
[1]; 250 µM
  τAD,15/τcntrl,15 (normalized AgA(15) lifetime): 1.78 ± 0.04
[3]; 250 µM
  τAD,13/τcntrl,13 (normalized gA−(13) lifetime): 1.8 ± 0.1

## CN(C)CCCC1(c2ccc(F)cc2)OCc2cc(C#N)ccc21 (centres unmarked) [Citalopram (S+), Citalopram]
[1]; 250 µM
  τAD,15/τcntrl,15 (normalized AgA(15) lifetime): 1.9 ± 0.2
[3]; 250 µM
  τAD,13/τcntrl,13 (normalized gA−(13) lifetime): 2.0 ± 0.2

## CN(C)CCCC1(c2ccc(F)cc2)OCc2cc(C#N)ccc21 (centres unmarked) [Citalopram]
[2]
  bilayer property primarily altered: intrinsic curvature

## CNCCC(Oc1ccc(C(F)(F)F)cc1)c1ccccc1 (centres unmarked) [Fluoxetine (R−), Fluoxetine]
[1]; 100 µM
  τAD,15/τcntrl,15 (normalized AgA(15) lifetime): 2.3 ± 0.3
[2]
  decrease of HB (bilayer elastic coefficient): ~3.0 ± 0.3 kBT/nm^2
[3]; 100 µM
  τAD,13/τcntrl,13 (normalized gA−(13) lifetime): 3.1 ± 0.6

## CNCCC(Oc1ccc(C(F)(F)F)cc1)c1ccccc1 (centres unmarked) [Fluoxetine (S+), Fluoxetine]
[1]; 100 µM
  τAD,15/τcntrl,15 (normalized AgA(15) lifetime): 2.3 ± 0.3
[2]
  decrease of HB (bilayer elastic coefficient): ~2.3 ± 0.5 kBT/nm^2
[3]; 100 µM
  τAD,13/τcntrl,13 (normalized gA−(13) lifetime): 2.9 ± 0.4

## CNCCC(Oc1ccc(C(F)(F)F)cc1)c1ccccc1 (centres unmarked) [Fluoxetine]
[4]
  concentration in brain: up to 10 µM
[2]
  bilayer property primarily altered: bilayer elasticity

## CN(C)CCCN1c2ccccc2CCc2ccccc21 [Imipramine]
[1]; 100 µM
  τAD,15/τcntrl,15 (normalized AgA(15) lifetime): 1.4 ± 0.1
[2]
  decrease of HB (bilayer elastic coefficient): ~1.3 ± 0.9 kBT/nm^2
  bilayer property primarily altered: intrinsic curvature
[3]; 100 µM
  τAD,13/τcntrl,13 (normalized gA−(13) lifetime): 1.5 ± 0.1

## [Ala^1]gA, 15-amino-acid analogue of gramicidin A (peptide)
[5]
  normalised single-channel (dimer) lifetime τ (AD,15)/τ (cntrl,15): 1.5
[6]
  normalised single-channel (dimer) lifetime τ (AD,15)/τ (cntrl,15): 2.3
[7]
  normalised single-channel (dimer) lifetime τ (AD,15)/τ (cntrl,15): 1.9
[8]
  normalised single-channel (dimer) lifetime τ (AD,15)/τ (cntrl,15): 1.4
[9]
  normalised single-channel (dimer) lifetime τ (AD,15)/τ (cntrl,15): 1.78
[10]
  normalised single-channel (dimer) lifetime τ (AD,15)/τ (cntrl,15): 2.3

## des-(D-Val-Gly)gA^−, chain-shortened enantiomer of gramicidin A (peptide)
[11]
  normalised single-channel (dimer) lifetime τ (AD,13)/τ (cntrl,13): 1.6
[12]
  normalised single-channel (dimer) lifetime τ (AD,13)/τ (cntrl,13): 3.1
[13]
  normalised single-channel (dimer) lifetime τ (AD,13)/τ (cntrl,13): 2
[14]
  normalised single-channel (dimer) lifetime τ (AD,13)/τ (cntrl,13): 1.5
[15]
  normalised single-channel (dimer) lifetime τ (AD,13)/τ (cntrl,13): 1.8
[16]
  normalised single-channel (dimer) lifetime τ (AD,13)/τ (cntrl,13): 2.9
